Results published in ChEMBL document CHEMBL1143188, “5-Aryl-imidazolin-2-ones as a scaffold for potent antioxidant and memory-improving activity” (Bioorg Med Chem Lett, 2008).
The source made the active and inactive calls. The rule behind the calls is not given here.

Experiments:
[1] = test system: Brain; assay: Inhibition of lipid peroxidation in Wistar rat brain homogenates by TBARS assay; format: functional, tissue-based
In short: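 Male Wistar rat brain homogenate autooxidized at 37 °C for 30 min with or without compound. Lipid peroxidation read by a modified thiobarbituric acid (TBARS) test; IC50 derived.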

[2] = test system: Rattus norvegicus; assay: Memory improving activity in po dosed rat passive avoidance model assessed as effect on cycloheximide-induced amnesia; format: functional; details: read-out: MED
In short: (§1)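 Passive avoidance: one day after training, compound (0.1–30 mg/kg) or vehicle given orally 30 min before a retention trial. Read-out was latency to move from the light to the dark room; minimum effective dose (MED) reported.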

[3] = test system: Rattus norvegicus; assay: Memory improving activity in rat passive avoidance model assessed as effect on cycloheximide-induced amnesia at 0.1 mg/kg, po; format: functional, organism-based; set-up: dose 0.1 mg/kg; in short: as §1
[4] = test system: Rattus norvegicus; assay: Toxicity in po dosed rat; format: organism-based; details: in vivo
[5] = DPPH radical scavenging activity at 100 uM relative to control; format: ADME
In short: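 DPPH 100 μM in ethanol; compound added in ethanol to a final 100 μM; optical density read; scavenging expressed as a percentage of the optical density of a control with excess vitamin C.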

IC50 [1] [µM] | SMILES | further results
9 | CCCCCCc1ccc(-c2c(C)[nH]c(=O)n2C)cc1 | minimal effective dose [2]: 0.3 mg/kg
12 | CCCCc1ccc(-c2c(C)[nH]c(=O)n2CCCC)cc1 | –
85.3 | Cc1ccc(-c2c(C)[nH]c(=O)n2C)cc1 | –
> 100 | CCCCn1c(-c2ccccc2)c(C)[nH]c1=O | –
20.4 | COc1ccc(-c2c(C)[nH]c(=O)n2C2CCCCC2)cc1 | –
16.6 | CCCCc1ccc(-c2c(C)[nH]c(=O)n2-c2ccccc2)cc1 | –
> 100 | CCCCCCCCCCCCCCc1ccc(-c2c(C)[nH]c(=O)n2C2CCCCC2)cc1 | –
4.5 | CCCCCOc1ccc(-c2c(C)[nH]c(=O)n2C)cc1 | Activity [3]: inactive
4 | CCCCCCCCOc1ccc(-c2c(C)[nH]c(=O)n2C)cc1 | minimal effective dose [2]: 30 mg/kg
13 | Cc1[nH]c(=O)n(C2CCCCC2)c1-c1ccc(OC(C)C)cc1 | –
9.7 | CCCCCCCCCCCCOc1ccc(-c2c(C)[nH]c(=O)n2C)cc1 | minimal effective dose [2]: 0.1 mg/kg
8.5 | CCCCCCCCOc1ccc(-c2c(C)[nH]c(=O)n2C2CCCCC2)cc1 | minimal effective dose [2]: 30 mg/kg
47.6 | Cc1[nH]c(=O)n(C2CCCCC2)c1-c1ccccc1 | –
6.3 | Cc1[nH]c(=O)n(C)c1-c1ccc(-c2ccccc2)cc1 | Activity [4]: > 1000 mg/kg; minimal effective dose [2]: 0.3 mg/kg
10 | Cc1[nH]c(=O)n(C)c1-c1ccc(C2CCCCC2)cc1 | Activity [4]: > 1000 mg/kg; minimal effective dose [2]: 0.1 mg/kg
10.7 | CCCCc1ccc(-c2c(C)[nH]c(=O)n2C)cc1 | Activity [5]: 98%; Activity [4]: > 1000 mg/kg; minimal effective dose [2]: 0.1 mg/kg
21.5 | CCCc1ccc(-c2c(C)[nH]c(=O)n2C)cc1 | –
6.6 | Cc1[nH]c(=O)n(C)c1-c1ccc(OCCC(C)C)cc1 | Activity [3]: inactive
10.3 | CCCCCCCCc1ccc(-c2c(C)[nH]c(=O)n2C2CCCCC2)cc1 | –
13.9 | CCCCOc1ccc(-c2c(C)[nH]c(=O)n2C2CCCCC2)cc1 | Activity [5]: 88%
11.6 | CCCCCCCOc1ccc(-c2c(C)[nH]c(=O)n2C2CCCCC2)cc1 | –
147 | COc1ccc(-c2c(C)[nH]c(=O)n2C)cc1 | –

IC50 [1] [µM] | SMILES | further results
13.9 | CCCCc1ccc(-c2c(CC)[nH]c(=O)n2C)cc1 | –
20.4 | Cc1[nH]c(=O)n(C)c1-c1ccc(OC(C)C)cc1 | –
8.4 | CCCCCCCc1ccc(-c2c(C)[nH]c(=O)n2C)cc1 | minimal effective dose [2]: 30 mg/kg
13 | CCCCCCCCCCCCc1ccc(-c2c(C)[nH]c(=O)n2C)cc1 | –
43.8 | CCCCCCCCCCCCCCc1ccc(-c2c(C)[nH]c(=O)n2C)cc1 | –
> 100 | CCCCCCCCCCCCCCCCCCOc1ccc(-c2c(C)[nH]c(=O)n2C2CCCCC2)cc1 | –
9.1 | CCCCCOc1ccc(-c2c(C)[nH]c(=O)n2C2CCCCC2)cc1 | Activity [3]: inactive
5.7 | CCCCCCCOc1ccc(-c2c(C)[nH]c(=O)n2C)cc1 | Activity [3]: inactive
10.7 | CCCCc1ccc(-c2c(C)[nH]c(=O)n2C(C)C)cc1 | Activity [5]: 78%
5.1 | CCCCOc1ccc(-c2c(C)[nH]c(=O)n2C)cc1 | minimal effective dose [2]: 0.3 mg/kg
52.4 | CCCCCCCCCCCCOc1ccc(-c2c(C)[nH]c(=O)n2C2CCCCC2)cc1 | –
10.4 | Cc1[nH]c(=O)n(C2CCCCC2)c1-c1cccc(OC(C)C)c1 | –
21.5 | Cc1[nH]c(=O)n(C2CCCCC2)c1-c1ccccc1OC(C)C | –
13.7 | CCCCCCc1ccc(-c2c(C)[nH]c(=O)n2C2CCCCC2)cc1 | –
28.9 | Cc1[nH]c(=O)n(C2CCCCC2)c1-c1ccc(C2CCCCC2)cc1 | –
> 100 | Cc1[nH]c(=O)n(C)c1-c1ccccc1 | –
13.9 | CCCc1ccc(-c2c(C)[nH]c(=O)n2C2CCCCC2)cc1 | –
8.1 | Cc1[nH]c(=O)n(C)c1-c1ccc(Oc2ccccc2)cc1 | Activity [3]: inactive
8.5 | CCCCCCOc1ccc(-c2c(C)[nH]c(=O)n2C2CCCCC2)cc1 | Activity [3]: inactive
10.9 | Cc1[nH]c(=O)n(C2CCCCC2)c1-c1ccc(-c2ccccc2)cc1 | minimal effective dose [2]: 0.1 mg/kg
8.4 | Cc1[nH]c(=O)n(C)c1-c1ccc(C(C)(C)C)cc1 | –
> 100 | CCCCCCCCCCCCCCCCCCc1ccc(-c2c(C)[nH]c(=O)n2C)cc1 | –

IC50 [1] [µM] | SMILES | further results
> 100 | CCCCCCCCCCCCCCCCCCOc1ccc(-c2c(C)[nH]c(=O)n2C)cc1 | –
10.5 | CCCCCCCCCCOc1ccc(-c2c(C)[nH]c(=O)n2C2CCCCC2)cc1 | minimal effective dose [2]: 0.1 mg/kg
7.2 | Cc1[nH]c(=O)n(C2CCCCC2)c1-c1ccc(OCCC(C)C)cc1 | Activity [3]: inactive
5.9 | CCCCCc1ccc(-c2c(C)[nH]c(=O)n2C)cc1 | –
7.9 | CCCCCCCCCCc1ccc(-c2c(C)[nH]c(=O)n2C)cc1 | minimal effective dose [2]: 0.3 mg/kg
10.6 | CCCCCc1ccc(-c2c(C)[nH]c(=O)n2C2CCCCC2)cc1 | –
12.4 | CCCCc1ccc(-c2c(C)[nH]c(=O)n2Cc2ccccc2)cc1 | Activity [5]: 59%
10.9 | Cc1[nH]c(=O)n(C2CCCCC2)c1-c1ccc(CC(C)C)cc1 | –
8.7 | CCCCCCCc1ccc(-c2c(C)[nH]c(=O)n2C2CCCCC2)cc1 | –
27 | CCCCCCCCCCc1ccc(-c2c(C)[nH]c(=O)n2C2CCCCC2)cc1 | –
8.3 | Cc1[nH]c(=O)n(C2CCCCC2)c1-c1ccc(OCc2ccccc2)cc1 | minimal effective dose [2]: 0.1 mg/kg
> 100 | CCCCCCCCCCCCCCCCCCc1ccc(-c2c(C)[nH]c(=O)n2C2CCCCC2)cc1 | –
7.8 | Cc1[nH]c(=O)n(C)c1-c1ccc(CC(C)C)cc1 | minimal effective dose [2]: 30 mg/kg
19.4 | CCCCCCCCc1ccc(-c2c(C)[nH]c(=O)n2C)cc1 | –
27.1 | CCCCc1ccc(-c2c(C)[nH]c(=O)n2C2CCCCC2)cc1 | –
7.9 | Cc1[nH]c(=O)n(C2CCCCC2)c1-c1ccc(Oc2ccccc2)cc1 | minimal effective dose [2]: 0.1 mg/kg
6.7 | Cc1[nH]c(=O)n(C)c1-c1ccc(OCc2ccccc2)cc1 | Activity [3]: inactive
> 100 | CCCCCCCCCCCCc1ccc(-c2c(C)[nH]c(=O)n2C2CCCCC2)cc1 | –
7.3 | CCCCCCOc1ccc(-c2c(C)[nH]c(=O)n2C)cc1 | Activity [3]: inactive
6.9 | CCCCCCCCCCOc1ccc(-c2c(C)[nH]c(=O)n2C)cc1 | minimal effective dose [2]: 0.1 mg/kg
